Experiment [1] concerns A549. Briefly: Antiproliferative activity against human A549 cell line after 72 hrs by SRB assay. Format: functional. Conditions: A549, 72 h. A digest of the protocol:
(§1)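 Cells seeded at 5×10³/well in RPMI and allowed to attach in drug-free medium for 18 h. Compounds were added in DMSO/H2O (3:7) and exposure was continuous for 72 h. Cells were then fixed with cold 50% TCA for 60 min at 4°C, stained with 0.4% SRB in 1% acetic acid for 10 min at room temperature, solubilized in Tris, and OD was read at 490 nm. GI50 was derived from 100×[(T−T0)/(C−T0)]=50.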

In experiment [2] the test system is HT-29. Briefly: Antiproliferative activity against human HT29 cell line after 72 hrs by SRB assay. Format: functional. The conditions noted are these: HT-29, 72 h. In short, it runs like this:
as §1
For orientation: In SRB staining, fixed cells bind dye roughly in proportion to their protein.

The test system of experiment [3] is MDA-MB-231. As to the kind of experiment: Antiproliferative activity against human MDA-MB-231 cell line after 72 hrs by SRB assay at 10 ug/mL. It counts as functional, cell-based.
For experiment [4], the system named is A549. As to the kind of experiment: Antiproliferative activity against human A549 cell line after 72 hrs by SRB assay at 10 ug/mL. Format: functional, cell-based.
The subject of experiment [5] is HT-29. As to the kind of experiment: Antiproliferative activity against human HT29 cell line after 72 hrs by SRB assay at 10 ug/mL. Format: functional, cell-based.

This note sets out measurements from ChEMBL document CHEMBL1148492, “Synthesis and structure-activity relationship study of potent cytotoxic analogues of the marine alkaloid Lamellarin D” (2006).

The structures appear in SMILES notation. Activity calls are given as the source filed them. No cut-off for these calls is given here.

The term GI50 denotes the concentration at which growth is held to half of that of the control. A low value points to more potent growth inhibition. For `COC(=O)c1c(-c2cc(OC)c(OC)c(OC)c2)c(-c2cc(OC)c(OC)c(OC)c2)c2n1CCc1cc(OC(C)C)c(OC)cc1-2`, the GI50 is 67.9 µM in experiment [1] and 34 µM in experiment [2]. Besides, the result in experiment [3] was inactive.

For `COC(=O)c1c(-c2cc(OC)c(OC(C)C)cc2OC(C)C)c(-c2ccc(OC(C)C)c(OC)c2)c2c3cc(OC)c(OC(C)C)cc3ccn12`, the result in experiment [4] and in experiment [3] was inactive. The same compound yielded a GI50 in experiment [2] of 13.6 µM.

In the case of `COC(=O)c1c(-c2ccc(O)cc2O)c(-c2cccc(O)c2)c2n1CCc1cc(O)c(OC)cc1-2`, the outcome in experiment [4], in experiment [5] and in experiment [3] was inactive.
